Reference: ChEMBL document CHEMBL1146021, “Calcium channel antagonists discovered by a multidisciplinary approach” (J Med Chem, 2006)
Calls of active or inactive are those of the source.

Columns and labels:
Cavia porcellus [1] = species on record: Cavia porcellus; assay: Vasorelaxant activity assessed as inhibition of calcium-induced contraction of potassium ion-depolarized guinea pig aortic strips at 100 uM; assay type: functional, Aorta; set-up: scale not given: the % may be the effect or the level left
Method in brief: (§1)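 Helicoidal guinea-pig aortic strips in aerated PSS at 35 °C, contracted with 80 mM KCl (K+ substituted for Na+). At plateau (about 45 min), compounds added cumulatively at 0.1-500 μM in DMSO vehicle. Relaxation measured isometrically. IC50 by Probit analysis, n = 6-8.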

Cavia porcellus [2] = species on record: Cavia porcellus; assay: Negative inotropic activity in guinea pig left atrium; assay type: functional; conditions: Cardiac atrium
Method in brief: (§2)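 Guinea-pig left atria driven at 1 Hz (0.6-0.8 ms pulses, about 50% threshold voltage) in PSS, 35 °C, pH 7.4, 95% O2/5% CO2. Isometric tension recorded. Cumulative concentrations 0.01-100 μM in DMSO (≤0.3%), each to steady state. Percent decrease in developed tension, n = 4-6. EC50 by Probit analysis.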

Cavia porcellus [3] = species on record: Cavia porcellus; assay: Negative chronotropic activity in guinea pig right atrium at 10 uM; assay type: functional, Cardiac atrium
Method in brief: (§3)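 Spontaneously beating guinea-pig right atria in PSS, 35 °C, pH 7.4, 95% O2/5% CO2. Cumulative concentrations 0.01-100 μM in DMSO (≤0.3% in bath), each to steady state. Rate decrease taken as percent of control (pretreatment 170-195 beats/min), n = 6-8. EC30 by Probit analysis.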

Cavia porcellus [4] = species on record: Cavia porcellus; assay: Negative inotropic activity in guinea pig left atrium at 500 uM; assay type: functional, Cardiac atrium
Cavia porcellus [5] = species on record: Cavia porcellus; assay: Negative inotropic activity in guinea pig left atrium at 100 uM; assay type: functional, Cardiac atrium; conditions: in the assay text read “50 uM” for “100 uM”; method in brief: as §2
Cavia porcellus [6] = species on record: Cavia porcellus; assay: Negative chronotropic activity in guinea pig right atrium at 5 uM; assay type: functional, Cardiac atrium; method in brief: as §3
Cavia porcellus [7] = species on record: Cavia porcellus; assay: Negative inotropic activity in guinea pig left atrium at 50 uM; assay type: functional, Cardiac atrium; method in brief: as §2
Cavia porcellus [8] = species on record: Cavia porcellus; assay: Cardiac activity in guinea pig heart measured as decrease in left ventricular pressure at 1 uM relative to control; assay type: functional; set-up: scale not given: the % may be the effect or the level left
Method in brief: (§4)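 Langendorff-perfused isolated hearts from female guinea-pigs (300-400 g). Compounds given cumulatively at 0.001-1 μM, each step held to steady state (about 30 min). Read-outs: surface ECG (PR interval, heart rate), intraventricular balloon +(dP/dt)max and coronary perfusion pressure. Results given as percent change from basal at 1 μM, mean ± SEM.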

Cavia porcellus [9] = species on record: Cavia porcellus; assay: Negative chronotropic activity in guinea pig right atrium; assay type: functional; conditions: Cardiac atrium; method in brief: as §3
Cavia porcellus [10] = species on record: Cavia porcellus; assay: Cardiac activity in guinea pig heart measured as prolongation of atrioventricular conduction time at 1 uM relative to control; assay type: functional; method in brief: as §4
Cavia porcellus [11] = species on record: Cavia porcellus; assay: Negative inotropic activity in guinea pig left ventricular papillary muscle; assay type: functional; conditions: Muscle tissue
Cavia porcellus [12] = species on record: Cavia porcellus; assay: Antagonist activity against calcium channel assessed as inhibition of calcium-induced contraction of potassium ion-depolarized guinea pig ileum longitudinal smooth muscle at 1 uM; assay type: functional; set-up: scale not given: the % may be the effect or the level left
Method in brief: (§5)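 Guinea-pig ileum longitudinal smooth muscle segments (2 cm) held at 300-400 mg resting tension, 37 °C, in oxygenated (100% O2) Hepes-buffered PSS at pH 7.4. Isometric contraction recorded. Inhibition expressed as percentage of control. Probit log concentration–response analysis, n = 6-8.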

Cavia porcellus [13] = species on record: Cavia porcellus; assay: Negative inotropic activity in guinea pig left atrium at 10 uM; assay type: functional, Cardiac atrium; method in brief: as §2
Cavia porcellus [14] = species on record: Cavia porcellus; assay: Negative inotropic activity in guinea pig left ventricular papillary muscle at 10 uM; assay type: functional, Muscle tissue
Cavia porcellus [15] = species on record: Cavia porcellus; assay: Cardiac activity in guinea pig heart measured as decrease in heart rate at 1 uM by ECG relative to control; assay type: functional; set-up: scale not given: the % may be the effect or the level left; method in brief: as §4
Cavia porcellus [16] = species on record: Cavia porcellus; assay: Cardiac activity in guinea pig heart measured as decrease in coronary perfusion pressure at 1 uM relative to control; assay type: functional; set-up: scale not given: the % may be the effect or the level left; method in brief: as §4
Cavia porcellus [17] = species on record: Cavia porcellus; assay: Antagonist activity against calcium channel assessed as inhibition of calcium-induced contraction of potassium ion-depolarized guinea pig ileum longitudinal smooth muscle; assay type: functional; method in brief: as §5
Cavia porcellus [18] = species on record: Cavia porcellus; assay: Antagonist activity against calcium channel assessed as inhibition of carbachol-induced tonic contraction of guinea pig ileum longitudinal smooth muscle; assay type: functional
Method in brief: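 Guinea-pig ileum longitudinal smooth muscle segments (2 cm), 300-400 mg resting tension, 37 °C, oxygenated Hepes-buffered PSS at pH 7.4, equilibrated 1 h. Two control carbachol curves run 30 min apart. Test agent (10 μM) added 30 min before the carbachol curve. Isometric inhibition expressed as percent of control.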

Cavia porcellus [19] = species on record: Cavia porcellus; assay: Negative inotropic activity in guinea pig left atrium at 5 uM; assay type: functional, Cardiac atrium; method in brief: as §2
Cavia porcellus [20] = species on record: Cavia porcellus; assay: Negative inotropic activity in guinea pig left atrium at 1 uM; assay type: functional, Cardiac atrium; method in brief: as §2
Cavia porcellus [21] = species on record: Cavia porcellus; assay: Negative chronotropic activity in guinea pig right atrium at 50 uM; assay type: functional, Cardiac atrium; method in brief: as §3
Cavia porcellus [22] = species on record: Cavia porcellus; assay: Vasorelaxant activity assessed as inhibition of calcium-induced contraction of potassium ion-depolarized guinea pig aortic strips at 500 uM; assay type: functional, Aorta; set-up: scale not given: the % may be the effect or the level left; method in brief: as §1
Cavia porcellus [23] = species on record: Cavia porcellus; assay: Vasorelaxant activity assessed as inhibition of calcium-induced contraction of potassium ion-depolarized guinea pig aortic strips; assay type: functional; conditions: Aorta; method in brief: as §1
[24] = target: Voltage-dependent L-type calcium channel subunit alpha-1C (Rattus norvegicus, UniProt P22002); assay: Inhibition of [3H]diltiazem binding to Sprague-Dawley rat cardiomyocytes
Chain of Voltage-dependent L-type calcium channel subunit alpha-1C (P22002 whole entry, the tested form may be a part): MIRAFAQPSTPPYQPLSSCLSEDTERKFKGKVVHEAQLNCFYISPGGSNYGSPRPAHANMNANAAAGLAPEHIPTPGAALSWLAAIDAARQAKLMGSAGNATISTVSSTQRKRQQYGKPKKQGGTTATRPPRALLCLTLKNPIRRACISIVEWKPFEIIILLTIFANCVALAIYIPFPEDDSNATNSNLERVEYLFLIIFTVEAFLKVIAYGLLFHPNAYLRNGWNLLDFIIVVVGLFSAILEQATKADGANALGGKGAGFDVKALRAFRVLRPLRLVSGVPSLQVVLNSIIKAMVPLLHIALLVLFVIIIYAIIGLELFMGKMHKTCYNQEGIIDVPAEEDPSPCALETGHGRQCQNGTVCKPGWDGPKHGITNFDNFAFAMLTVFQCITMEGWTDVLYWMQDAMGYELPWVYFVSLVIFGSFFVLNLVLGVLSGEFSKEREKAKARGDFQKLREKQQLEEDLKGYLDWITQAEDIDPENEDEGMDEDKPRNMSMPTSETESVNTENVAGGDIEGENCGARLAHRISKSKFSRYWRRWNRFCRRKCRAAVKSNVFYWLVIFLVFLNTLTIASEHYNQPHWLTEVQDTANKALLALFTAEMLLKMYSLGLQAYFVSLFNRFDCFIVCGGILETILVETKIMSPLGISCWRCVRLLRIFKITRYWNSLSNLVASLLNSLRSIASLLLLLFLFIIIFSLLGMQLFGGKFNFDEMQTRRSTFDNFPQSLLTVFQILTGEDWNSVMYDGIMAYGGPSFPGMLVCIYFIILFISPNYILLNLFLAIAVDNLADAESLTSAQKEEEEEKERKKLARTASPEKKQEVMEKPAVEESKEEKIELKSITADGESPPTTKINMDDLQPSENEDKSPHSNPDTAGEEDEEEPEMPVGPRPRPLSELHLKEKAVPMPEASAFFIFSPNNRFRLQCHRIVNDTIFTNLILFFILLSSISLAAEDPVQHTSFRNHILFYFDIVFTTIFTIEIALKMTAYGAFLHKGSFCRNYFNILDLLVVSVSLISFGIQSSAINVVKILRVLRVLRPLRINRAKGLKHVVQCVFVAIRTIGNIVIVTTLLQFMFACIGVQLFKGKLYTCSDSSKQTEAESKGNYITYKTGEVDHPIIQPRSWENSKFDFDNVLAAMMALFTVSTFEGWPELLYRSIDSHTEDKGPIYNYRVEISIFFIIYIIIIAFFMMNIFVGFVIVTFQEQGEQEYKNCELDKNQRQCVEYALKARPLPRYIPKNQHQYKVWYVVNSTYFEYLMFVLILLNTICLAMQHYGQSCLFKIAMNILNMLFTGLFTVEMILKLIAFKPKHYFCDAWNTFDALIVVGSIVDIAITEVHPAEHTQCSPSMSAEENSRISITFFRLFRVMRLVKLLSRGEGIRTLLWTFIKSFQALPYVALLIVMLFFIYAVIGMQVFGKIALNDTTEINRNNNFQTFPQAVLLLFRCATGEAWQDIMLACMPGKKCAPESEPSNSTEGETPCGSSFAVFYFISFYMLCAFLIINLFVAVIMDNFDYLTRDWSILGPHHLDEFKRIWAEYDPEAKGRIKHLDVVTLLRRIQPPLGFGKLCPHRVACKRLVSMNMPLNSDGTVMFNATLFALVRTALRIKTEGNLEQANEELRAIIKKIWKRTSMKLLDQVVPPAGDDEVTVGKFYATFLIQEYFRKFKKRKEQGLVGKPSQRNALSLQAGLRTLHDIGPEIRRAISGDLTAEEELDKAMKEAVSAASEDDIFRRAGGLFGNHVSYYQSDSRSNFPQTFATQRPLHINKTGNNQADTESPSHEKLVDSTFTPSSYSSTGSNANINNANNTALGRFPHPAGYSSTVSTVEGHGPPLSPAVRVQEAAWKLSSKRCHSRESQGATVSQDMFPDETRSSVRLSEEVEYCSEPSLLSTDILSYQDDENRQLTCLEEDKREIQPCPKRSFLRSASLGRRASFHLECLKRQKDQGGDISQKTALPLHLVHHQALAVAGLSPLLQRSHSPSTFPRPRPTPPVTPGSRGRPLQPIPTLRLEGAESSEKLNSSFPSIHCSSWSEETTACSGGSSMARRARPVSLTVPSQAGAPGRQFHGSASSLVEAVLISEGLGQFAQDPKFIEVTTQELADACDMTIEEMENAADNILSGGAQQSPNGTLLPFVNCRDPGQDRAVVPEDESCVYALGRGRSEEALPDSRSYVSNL
Method in brief: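 Cardiomyocytes from male Sprague-Dawley rats, isolated by Langendorff perfusion and stored frozen (200 μg per tube). Incubated with 5 nM [3H]diltiazem and test ligand (0.1 nM-100 μM) in 50 mM Tris pH 7.4, 25 °C, 90 min. Bound ligand separated by filtration. Nonspecific binding with 100 μM diltiazem. Triplicates. pIC50 from sigmoidal fit; Ki by Cheng-Prusoff.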

Cavia porcellus [25] = species on record: Cavia porcellus; assay: Negative inotropic activity in guinea pig left ventricular papillary muscle at 50 uM; assay type: functional, Muscle tissue
Cavia porcellus [26] = species on record: Cavia porcellus; assay: Antagonist activity against calcium channel assessed as inhibition of calcium-induced contraction of potassium ion-depolarized guinea pig ileum longitudinal smooth muscle at 50 uM; assay type: functional; set-up: scale not given: the % may be the effect or the level left; method in brief: as §5
Cavia porcellus [27] = species on record: Cavia porcellus; assay: Negative chronotropic activity in guinea pig right atrium at 500 uM; assay type: functional, Cardiac atrium
Cavia porcellus [28] = species on record: Cavia porcellus; assay: Negative chronotropic activity in guinea pig right atrium at 100 uM; assay type: functional, Cardiac atrium; conditions: in the assay text read “50 uM” for “100 uM”; method in brief: as §3

## COC(=O)[C@H]1SCCN1S(=O)(=O)c1ccc(Cl)cc1
Cavia porcellus [1]
  Activity: 29%
Cavia porcellus [2]
  EC50: 1 µM
Cavia porcellus [3]
  Activity: 2%
Cavia porcellus [4]
  Activity: 92%

## C=CCN(CC=C)S(=O)(=O)c1ccc(Cl)cc1
Cavia porcellus [5]
  Activity: 98%
Cavia porcellus [1]
  Activity: 42%
Cavia porcellus [2]
  EC50: 1.17 µM
Cavia porcellus [3]
  Activity: 6%

## O=C(c1ccccn1)c1conc1-c1c(Cl)cccc1Cl
Cavia porcellus [1]
  Activity: 25%
Cavia porcellus [2]
  EC50: 0.99 µM
Cavia porcellus [6]
  Activity: 21%
Cavia porcellus [7]
  Activity: 81%

## COc1ccc([C@@H]2Sc3ccccc3N(CCN(C)C)C(=O)[C@@H]2OC(C)=O)cc1 [DILTIAZEM]
Cavia porcellus [1]
  Activity: 88%
Cavia porcellus [8]
  Activity: 59%
Cavia porcellus [9]
  EC30: 0.07 µM
Cavia porcellus [10]
  Activity: 34%
Cavia porcellus [11]
  EC50: 1.61 µM
Cavia porcellus [12]
  Activity: 98%
Cavia porcellus [13]
  Activity: 78%
Cavia porcellus [14]
  Activity: 82%
Cavia porcellus [15]
  Activity: 25%
Cavia porcellus [6]
  Activity: 94%
Cavia porcellus [16]
  Activity: 51%
Cavia porcellus [17]
  EC50: 0.11 µM
Cavia porcellus [18]
  IC50: 0.48 µM

## CCN(c1ccccc1)S(=O)(=O)c1ccc(Cl)cc1
Cavia porcellus [1]
  Activity: 46%
Cavia porcellus [2]
  EC50: 0.3 µM
Cavia porcellus [19]
  Activity: 90%
Cavia porcellus [6]
  Activity: 7%

## CCO[C@@]1(c2ccc(Br)cc2)SC=C(C)n2c1noc2=O
Cavia porcellus [1]
  Activity: 7%
Cavia porcellus [20]
  Activity: 47%
Cavia porcellus [21]
  Activity: 15%

## Cc1snc(S(=O)(=O)Cc2c(F)cccc2Cl)c1C#N
Cavia porcellus [1]
  Activity: 23%
Cavia porcellus [2]
  EC50: 2.28 µM
Cavia porcellus [7]
  Activity: 80%
Cavia porcellus [21]
  Activity: 22%

## C=CCN(c1ccccc1)S(=O)(=O)c1ccc(Cl)cc1
Cavia porcellus [22]
  Activity: 54%
Cavia porcellus [2]
  EC50: 0.31 µM
Cavia porcellus [20]
  Activity: 73%
Cavia porcellus [3]
  Activity: 5%
Cavia porcellus [23]
  IC50: 17.7 µM

## O=S(=O)(c1ccc(Cl)cc1)N(C1CCNCC1)C1CC1
Cavia porcellus [1]
  Activity: 19%
Cavia porcellus [8]
  Activity: 12%
Cavia porcellus [9]
  EC30: 0.48 µM
Cavia porcellus [10]
  Activity: inactive
Cavia porcellus [2]
  EC50: 0.313 µM
Cavia porcellus [11]
  EC50: 10.2 µM
[24]
  Ki: 3.02 µM
Cavia porcellus [15]
  Activity: 12%
Cavia porcellus [25]
  Activity: 78%
Cavia porcellus [7]
  Activity: 76%
Cavia porcellus [16]
  Activity: 13%
Cavia porcellus [17]
  EC50: 14.2 µM
Cavia porcellus [26]
  Activity: 89%
Cavia porcellus [21]
  Activity: 64%
Cavia porcellus [18]
  IC50: 34.5 µM

## O=S(=O)(c1ccc(Cl)cc1)N(Cc1ccsc1)S(=O)(=O)c1ccc(Cl)cc1
Cavia porcellus [1]
  Activity: 9%
Cavia porcellus [2]
  EC50: 2.55 µM
Cavia porcellus [4]
  Activity: 71%
Cavia porcellus [27]
  Activity: 7%

## COC(=O)c1ccccc1-n1cccc1C(=O)C(Cl)(Cl)Cl
Cavia porcellus [1]
  Activity: 20%
Cavia porcellus [2]
  EC50: 3.91 µM
Cavia porcellus [28]
  Activity: 33%
Cavia porcellus [4]
  Activity: 76%
